Experimental data published in ChEMBL document CHEMBL5653631, “A Potent and Selective ULK1 Inhibitor Suppresses Autophagy and Sensitizes Cancer Cells to Nutrient Stress” (iScience, 2018).
Each block holds one molecule with its values, some of them ahead of it.

Key:
[1] = molecular target: Activin receptor type-2A (Homo sapiens) (UniProt P27037); test: Inhibition of human recombinant ACTR2 at 500 nM in presence of ATP by radiometric assay relative to control
[2] = molecular target: T1, Aurora kinase A (Homo sapiens) (UniProt O14965); test: Inhibition of human recombinant AurA at 500 nM in presence of ATP by radiometric assay relative to control
T1 sequence (whole entry): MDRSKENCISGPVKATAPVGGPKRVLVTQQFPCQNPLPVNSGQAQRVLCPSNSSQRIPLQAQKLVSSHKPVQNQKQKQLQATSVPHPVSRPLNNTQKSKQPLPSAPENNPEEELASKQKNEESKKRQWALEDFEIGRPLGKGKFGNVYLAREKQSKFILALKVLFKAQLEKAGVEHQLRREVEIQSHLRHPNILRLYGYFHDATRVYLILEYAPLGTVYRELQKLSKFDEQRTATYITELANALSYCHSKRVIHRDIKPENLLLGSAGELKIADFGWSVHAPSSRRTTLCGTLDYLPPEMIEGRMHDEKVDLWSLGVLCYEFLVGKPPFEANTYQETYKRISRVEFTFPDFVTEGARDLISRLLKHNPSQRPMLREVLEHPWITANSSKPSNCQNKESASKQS
Method in brief: (§1)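 Panel of 327 recombinant human kinases, each assayed in vitro by radiometric activity assay in duplicate at a single inhibitor concentration per compound, chosen with reference to its ULK1 inhibition. Activity remaining was expressed as percent of vehicle control, and percent inhibition was calculated as 100 minus percent activity remaining.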

[3] = molecular target: Non-receptor tyrosine-protein kinase TYK2 (Homo sapiens) (UniProt P29597); test: Inhibition of human recombinant TYK2 at 500 nM in presence of ATP by radiometric assay relative to control
[4] = molecular target: T2, G protein-coupled receptor kinase 3 (Homo sapiens) (UniProt P35626); test: Inhibition of human recombinant BARK2 at 500 nM in presence of ATP by radiometric assay relative to control
T2 sequence (whole entry): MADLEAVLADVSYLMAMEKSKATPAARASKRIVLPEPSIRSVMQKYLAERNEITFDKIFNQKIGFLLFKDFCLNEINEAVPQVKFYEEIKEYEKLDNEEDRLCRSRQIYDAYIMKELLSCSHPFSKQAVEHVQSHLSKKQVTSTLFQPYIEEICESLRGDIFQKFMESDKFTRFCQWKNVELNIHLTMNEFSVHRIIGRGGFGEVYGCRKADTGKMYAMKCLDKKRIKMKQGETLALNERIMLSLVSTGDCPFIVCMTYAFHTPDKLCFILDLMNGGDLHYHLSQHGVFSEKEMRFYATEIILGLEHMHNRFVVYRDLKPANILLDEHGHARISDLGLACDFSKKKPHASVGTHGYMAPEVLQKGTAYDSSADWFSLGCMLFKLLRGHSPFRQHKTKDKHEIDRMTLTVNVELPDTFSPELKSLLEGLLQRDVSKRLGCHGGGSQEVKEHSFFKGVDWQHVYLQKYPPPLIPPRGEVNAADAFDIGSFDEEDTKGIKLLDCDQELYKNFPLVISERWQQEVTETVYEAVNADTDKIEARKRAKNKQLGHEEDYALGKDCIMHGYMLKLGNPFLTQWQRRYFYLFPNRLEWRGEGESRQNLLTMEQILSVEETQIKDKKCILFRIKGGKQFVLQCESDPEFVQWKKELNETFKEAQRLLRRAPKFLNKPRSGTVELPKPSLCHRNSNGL
Method in brief: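 Part of a radiometric in vitro activity panel of 327 recombinant human kinases. Each kinase was tested in duplicate at one inhibitor concentration. Activity remaining was expressed as a percentage of the vehicle control, and percent inhibition was taken as 100 minus that value.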

[5] = molecular target: DNA-PK/Ku70/Ku85 (Homo sapiens) (UniProt P78527+P12956+P13010); test: Inhibition of human recombinant DNAPK at 500 nM in presence of ATP by radiometric assay relative to control; type: protein-complex assay
[6] = molecular target: G protein-coupled receptor kinase 6 (Homo sapiens) (UniProt P43250); test: Inhibition of human recombinant GPRK6 at 500 nM in presence of ATP by radiometric assay relative to control
[7] = molecular target: Casein kinase II subunit alpha (Homo sapiens) (UniProt P68400); test: Inhibition of human recombinant CK2a1 at 500 nM in presence of ATP by radiometric assay relative to control
[8] = molecular target: T3, Testis-specific serine/threonine-protein kinase 2 (Homo sapiens) (UniProt Q96PF2); test: Inhibition of human recombinant TSSK2 at 500 nM in presence of ATP by radiometric assay relative to control
T3 sequence (whole entry): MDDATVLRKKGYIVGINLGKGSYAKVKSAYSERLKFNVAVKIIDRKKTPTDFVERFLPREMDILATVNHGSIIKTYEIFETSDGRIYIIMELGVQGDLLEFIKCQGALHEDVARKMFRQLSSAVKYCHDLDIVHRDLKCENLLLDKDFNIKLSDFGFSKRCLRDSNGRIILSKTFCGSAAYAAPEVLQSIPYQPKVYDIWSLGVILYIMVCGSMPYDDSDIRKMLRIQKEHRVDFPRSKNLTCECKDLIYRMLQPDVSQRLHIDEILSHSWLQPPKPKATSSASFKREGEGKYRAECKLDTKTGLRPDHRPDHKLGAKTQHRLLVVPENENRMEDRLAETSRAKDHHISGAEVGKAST

[9] = molecular target: Cyclin-dependent kinase 12 (Homo sapiens) (UniProt Q9NYV4); test: Inhibition of human recombinant CRK7 at 15 nM in presence of ATP by radiometric assay relative to control
Homo sapiens = species: Homo sapiens; test: Inhibition of human recombinant KHS1 at 15 nM in presence of ATP by radiometric assay relative to control
[10] = molecular target: Serine/threonine-protein kinase PAK 3 (Homo sapiens) (UniProt O75914); test: Inhibition of human recombinant PAK3 at 15 nM related to control ULK1
[11] = molecular target: Serine-protein kinase ATM (Homo sapiens) (UniProt Q13315); test: Inhibition of human recombinant ATM at 15 nM in presence of ATP by radiometric assay relative to control
Method in brief: as §1

[12] = molecular target: Serine/threonine-protein kinase ATR (Homo sapiens) (UniProt Q13535); test: Inhibition of human recombinant ATR at 15 nM in presence of ATP by radiometric assay relative to control
Method in brief: as §1

[13] = molecular target: Serine/threonine-protein kinase MARK1 (Homo sapiens) (UniProt Q9P0L2); test: Inhibition of human recombinant MARK1 at 15 nM in presence of ATP by radiometric assay relative to control
[14] = molecular target: Calcium/calmodulin-dependent protein kinase type II subunit gamma (Homo sapiens) (UniProt Q13555); test: Inhibition of human recombinant CaMK2g at 15 nM in presence of ATP by radiometric assay relative to control
[15] = molecular target: Receptor-type tyrosine-protein kinase FLT3 (Homo sapiens) (UniProt P36888); test: Inhibition of human recombinant FLT3 at 40 nM in presence of ATP by radiometric assay relative to control

inhibition [1]: 3%
inhibition [2]: 80%
inhibition [3]: 78%
inhibition [4]: 7%
inhibition [5]: 12%
inhibition [6]: 12%
inhibition [7]: 14%
inhibition [8]: 2%
SMILES: CNC(=O)c1ccccc1Oc1nc(Nc2cc(OC)c(OC)c(OC)c2)ncc1Br

inhibition [9]: 4%
inhibition (Homo sapiens): 14%
fold change (FC) [10]: 0.05
inhibition [11]: 6%
inhibition [12]: 4%
inhibition [13]: 54%
inhibition [14]: 22%
SMILES: CC(C)[C@H](NC(=O)c1cc(-c2cnn3cc(-c4ccc(OCCN5CCCCC5)cc4)cnc23)cs1)C(F)(F)F

inhibition [15]: 19%
SMILES: O=C(N[C@@H](C1CC1)C(F)(F)F)c1cc(-c2cnn3cc(-c4ccc(F)cc4)cnc23)cs1
